To fix the notation:
B1: tRNA (parent)
chain: CUCUCGGUAGCCAAGUUGGUUUAAGGCGCAAGACUUUAAUUUAUCACUACGAAAUCUUGAGAUCGGGCGUUCGACUCGCCCCCGGGAGAUUUUUUCCUCGAGCAA

These results are taken from the RNAGym collection of RNA variant scans (doi:10.1101/gad.245936.114).

Fewer inactive variants are shown than the library holds.

In this series the parent is B1. Kind of series: nonsense suppression (GFP-seq) (ratio to wild type); higher = more function; SUP4oc tRNA, yeast GFP reporter sort-seq. The method in brief:
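Nonsense suppression (GFPSEQ) is the median GFP/RFP ratio of each sorting bin, weighted by the variant's estimated share of cells in that bin and expressed relative to the unmutated parent tRNA. Yeast strains carried genome-integrated variants of an ochre-suppressor tRNA from a library with ~3% random mutations, plus a galactose-driven GFP ochre reporter and RFP, and were grown in raffinose/galactose medium containing 80 mg/L adenine. Cells were sorted into GFP/RFP bins, each bin was Illumina-sequenced (phred ≥30), and variants were kept only with ≥100 reads and ≥30 cells.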
Regarding G61A U63G, the nonsense suppression came out at 0.227. With G61A U63C the figure was 0.728; with G61A U63A, 0.304; with U55A A60C C75U G78C C79G A89G, not above 0.026. Consider U63C A74G, for which the nonsense suppression came out at 0.0264. To U55C U63G belongs not above 0.026; to U55C U63A, 0.244.

As for U55C U63C, the nonsense suppression was 0.156. To G61A A62U G84U belongs not above 0.026; to G61C C81G, 0.248. To U58A A74G G88A belongs not above 0.026; to C56U A87G, not above 0.026. G61C G69C C79G G84C: the nonsense suppression is not above 0.026. Regarding U58G G59A C80U G86U, the nonsense suppression is not above 0.026.

Regarding G61A A89G, the nonsense suppression amounted to 0.0396. For G61A A89C, the nonsense suppression amounted to 0.0288. Take G61U G78U: the nonsense suppression was 0.165. As for A60G G73C, the nonsense suppression was not above 0.026. With A54U A89C the figure was not above 0.026; with A60U A62G, 0.112. On to G61U C75G, for which the nonsense suppression is 1.08. Take U55C C64G: the nonsense suppression is 0.0515.

Regarding A60U G78C G85A, the nonsense suppression was found to be 1.16. On to U58C A60C, for which the nonsense suppression is 0.0568. With A54U G61U the figure was 1.16; with A54U G61A, 0.611; with U55C G86A, 0.0315. For U55C G86C, the nonsense suppression was 0.164. With G61C U71C the figure was 0.061.

For A60G G78A, the nonsense suppression amounted to 0.0542. Turning to A60G G78U, the nonsense suppression was 0.0498. With G61C G84U the figure was 0.199.

On to U58G G85A, for which the nonsense suppression stood at 0.0573. On to U57C A60U, for which the nonsense suppression was 0.0266. For the variant G59C G85A, the nonsense suppression stood at 0.114.

For the variant U57A U76A, the nonsense suppression was not above 0.026.

In the case of G61U U71A G86A, the nonsense suppression was not above 0.026. Take A60C A62U: the nonsense suppression was determined as 0.0785.

As to A54C U76G A89G, the nonsense suppression was not above 0.026. In the case of U57A C75A, the nonsense suppression was 0.681. Regarding U57A C75U, the nonsense suppression worked out at 0.03. With U57C C79U the figure was not above 0.026. With A60G G66U, the nonsense suppression was found to be 0.0286.

As to A54U A62G, the nonsense suppression is 0.0321. With U63A C75G the figure was 1.13; with U55A C64G, not above 0.026; with A60U G65U A74C C82A, not above 0.026.

For the variant U55C A87C, the nonsense suppression worked out at 0.0719. To G61C U76C belongs 0.23; to A60U G67A, 0.0457; to U57A U58C C81G, not above 0.026.

Take A60G C64G: the nonsense suppression was not above 0.026. G61U U63C: the nonsense suppression was 0.808. With G61U U63G the figure was 0.232; with U55C G73A, 0.0331. To U55C G73U belongs 0.0422; to A62G U63C G66A, not above 0.026; to U55C U58A G67U, not above 0.026.

U58A U70C A74G: the nonsense suppression was not above 0.026.

As for U57A C82A, the nonsense suppression was not above 0.026. With U57A G66A G78C C82A the figure was not above 0.026; with G61C, 1.14; with G61A, 0.853. To G61U belongs 1.03; to A60U C79U, 0.761; to U55C G66A, 0.0631. Take A54G U71A: the nonsense suppression is not above 0.026. U58G G85U G86U: the nonsense suppression is not above 0.026. With U63A C68U the figure was 0.755.

Take G61U C75U G85A: the nonsense suppression stood at 1.04. For G61C C80U, the nonsense suppression was 0.731. To A60U U63G belongs 0.789; to A54U U76C, 1.08. For A54G C72A, the nonsense suppression was not above 0.026. To U57A C81G A89G belongs not above 0.026; to G61A C68U G69A G73A, not above 0.026. To A62U G78A belongs 0.0537. For A54U G65A, the nonsense suppression was determined as 0.0335. Turning to G61A C64G, the nonsense suppression was 0.0404. In the case of G61A A62U, the nonsense suppression stood at 0.311.

Take G61A A62C: the nonsense suppression was determined as 0.0863.

G61A G65A: the nonsense suppression turned out to be 0.127. Turning to A54U G84U, the nonsense suppression was determined as 0.0565.

With U57G C68G C75G, the nonsense suppression is not above 0.026. G59A U76G C77A: the nonsense suppression is not above 0.026. To A60G G84A belongs 0.269; to A60C C79U, 0.14; to G59U A74C C82U, not above 0.026. To G61C C79U belongs 0.202; to A62U, 0.193.

With A54U, the nonsense suppression was determined as 1.04.

Consider G61A G85U, for which the nonsense suppression was found to be 0.429. With U58G G66C C80G the figure was 0.0324; with A60C A74G, 0.0424. As for U55A U76A G86A, the nonsense suppression was not above 0.026. In the case of U57G G85C, the nonsense suppression is not above 0.026. With U63A G85U, the nonsense suppression turned out to be 0.23. For the variant U63A G85A, the nonsense suppression worked out at 1.09. To U63C belongs 1.05; to U63A, 1.05; to G59A G61A U71G G78U, not above 0.026. To C56U G88U belongs not above 0.026; to U55C, 1.09.

For A62U U63C, the nonsense suppression is not above 0.026. To A54C U57A belongs 0.0382; to G61A C72U, 0.0666; to G61A C72A, 0.0325. For U57A, the nonsense suppression amounted to 0.0873. In the case of A54C U63G, the nonsense suppression amounted to 0.0506. As to A54C U63A, the nonsense suppression was determined as 0.377. Regarding A54C U63C, the nonsense suppression was 0.729. To A54U C81A belongs not above 0.026. For the variant G61A G65C G69A C80U, the nonsense suppression is not above 0.026. On to C56G U58C G66C U70C, for which the nonsense suppression is not above 0.026. With G59A G66C the figure was not above 0.026. With U63C C68U the figure was 0.228. Take U63A U76C: the nonsense suppression stood at 0.748. As to A54U C64U, the nonsense suppression came to 0.0513. On to U57A G61A, for which the nonsense suppression was 0.0464. With A60G C82A the figure was 0.0331; with A62U C75G, 0.201; with G59C G61C, not above 0.026.

On to G61U G67A, for which the nonsense suppression is 0.135. In the case of G61U G67U, the nonsense suppression was not above 0.026. To A60C G73U belongs 0.049; to A60C G73C, 0.0519. With A62C G85A, the nonsense suppression was not above 0.026.

As to G61A C75U, the nonsense suppression amounted to 0.923. To G61A C75A belongs 0.842. U58G U70C: the nonsense suppression is not above 0.026.

In the case of U58C A89C, the nonsense suppression is not above 0.026.

With A54U C56A C72U, the nonsense suppression is not above 0.026. Turning to U57C G66U C81A, the nonsense suppression was not above 0.026. As for C56U, the nonsense suppression was determined as 0.15. With G61C G73A, the nonsense suppression stood at 0.213. On to A54U G67A, for which the nonsense suppression turned out to be 0.0673. To U55C A74G belongs 0.144. As for A62G C80U C81G, the nonsense suppression is not above 0.026. In the case of U57G U71A, the nonsense suppression is not above 0.026.

Consider A62G C75A, for which the nonsense suppression was determined as 0.219. With A62G C75G the figure was 0.205.

For A60U G73A, the nonsense suppression came out at 0.222.

For the variant G61U C82U, the nonsense suppression stood at 0.73. To U57G U70G belongs not above 0.026. Turning to G59U U70C C72A, the nonsense suppression is not above 0.026. With U63A G78A the figure was 0.06; with A60G G86U, 0.0427; with G61C A74U C83G, not above 0.026. To C56G G61C G88U belongs not above 0.026; to G59A G84C, not above 0.026; to U58G C77U, not above 0.026.

Consider A54C G78A, for which the nonsense suppression is 0.107. On to G61A C68U, for which the nonsense suppression was 0.609. On to G61A C68G, for which the nonsense suppression stood at 0.0366. As to C56G U58C G66C, the nonsense suppression was not above 0.026. Turning to A60U A87G, the nonsense suppression was 1.02. As to A54C G85C, the nonsense suppression was found to be 0.0904. To G61U U76C belongs 0.911; to U57C G85A, 0.757; to C56A U63G, not above 0.026.

Turning to A54U C79U, the nonsense suppression is 0.571.

With U55C C75A, the nonsense suppression is 1.05. As for U55C C75U, the nonsense suppression stood at 0.903. Regarding U55C C75G, the nonsense suppression is 1.16. In the case of U55C G84U, the nonsense suppression turned out to be 0.0453.

In the case of A60U G65C C81G, the nonsense suppression came to 0.203. With A60G G69A the figure was 0.0526.
